# Source: PMC11184607 (ACS Pharmacology & Translational Science, 2024)
# Bridge positions count the residues as written; N and C are the ends. Square brackets hold non-standard residues; d marks the D form. Peptide text beside a SMILES is read from it. * marks the point of attachment. NMeTrp(1-(4-Br-benzyl)) = CN[C@@H](Cc1cn(Cc2ccc(Br)cc2)c2ccccc12)C(=O)O; Butanoyl(2R-oxy,4-CN) = N#CCC[C@@H](O)C(=O)O; Abu(4,4,4-F3) = N[C@@H](CC(F)(F)F)C(=O)O; dNMeaIle = CC[C@H](C)[C@@H](NC)C(=O)O; NMe2Val = CC(C)[C@@H](C(=O)*)N(C)C; NMeI = CC[C@H](C)[C@H](NC)C(=O)O; NMeT = CN[C@H](C(=O)O)[C@@H](C)O; NMeL = CN[C@@H](CC(C)C)C(=O)O; Hiv = CC(C)[C@H](O)C(=O)O; NMeS = CN[C@@H](CO)C(=O)O; NMeA = CN[C@@H](C)C(=O)O; dNMeA = CN[C@H](C)C(=O)O
# Key:
# [1] = system: Gaussia luciferase (GLuc); experiment: Gaussia luciferase; assay type: cell-based, human; conditions: 18 h; for Functional inhibition of GLuc secretion: relative to 1–3 or AprA
# Outline: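 U87-MG cells stably express GLuc after lentiviral transduction. Cells are seeded at 3000/well, allowed to adhere overnight, then given test compound or 0.1% DMSO for 18 h. Conditioned medium is read for luminescence with 1.2 μM final coelenterazine (3 s wait, 0.5 s integration). Adherent-cell ATP viability is read at the same time. Data are % of vehicle; IC50 comes from a logistic nonlinear fit; n ≥3 independent experiments.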
# cancer cell lines = conditions: cited from earlier work
# VCAM1 [2] = experiment: Immunoblot of TNFα-stimulated VCAM1 in SF-295 cells; assay type: cell-based, human; conditions: for Efficacy in suppressing TNFα-stimulated VCAM1 expression: 1 µM, 24 h; for IC50: read-out: IC50, VCAM1 expression, TNFα 10 ng/mL, 24 h
# Outline: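 SF-295 cells (RPMI 1640, 10% FBS) are cotreated 24 h with increasing concentrations of test compound plus TNFα 10 ng/mL. Controls are 0.1% DMSO-treated and untreated cells. VCAM1 and ICAM1 are immunoblotted after SDS-PAGE and PVDF transfer. Signals are normalized to a loading control. Concentration–response is fit to a logistic equation by nonlinear regression.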
# [3] = system: human cytokines and chemokines in the SF-268 secretome; experiment: Secretome profiling of human cytokines/chemokines in SF-268 conditioned medium; assay type: cell-based; conditions: SF-268, 1 μM, medium collected 24 h after removal, relative to vehicle
# Outline: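 SF-268 cells are seeded in 96-well plates; next day they get complete medium with test compound (1 μM) or 0.1% DMSO for 24 h. Medium is then replaced by serum-free medium for a further 24 h. Conditioned medium is concentrated by centrifugation (75 min, 4000g), flash-frozen and run on a 48-plex multiplex laser-bead cytokine/chemokine immunoassay. 43 analytes are quantified (five below detection dropped); data are % of vehicle.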
# VEGF-A = VEGF-A in cell culture medium by ELISA; assay type: cell-based, human; conditions: 1 µM, sustained 24 h after removal
# [4] = system: patient-derived GSCs (M120, MGG6, M76, GBM8, and 157); assay type: cell-based, human; conditions: read-out: EC50 values, five GSC lines (M120, MGG6, M76, GBM8, 157); 72 h
# [5] = system: HEK293FRT cells expressing WT or mutant (R66I) Sec61α; experiment: Viability of WT versus Sec61α R66I mutant HEK293 cells; assay type: cell-based, human; conditions: 72 h or 3 + 3 day exposure
# Outline: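 HEK293FRT cells carrying Sec61α R66I, with wild-type comparators, are grown in DMEM with 10% FBS, 6 mM L-glutamine and 1 mM pyruvate. They are exposed to increasing test compound concentrations or 0.1% DMSO for 72 h, or 3 + 3 days to avoid nutrient deprivation. ATP viability is read as % of vehicle, n = 3 wells. Logistic nonlinear fit; ≥3 independent experiments.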
# BiP = experiment: Immunoblot of BiP expression; assay type: cell-based, human; conditions: for BiP expression: HUVECs and U87-MG cells, 1 μM, 24 h
# VCAM1 [6] = experiment: Immunoblot of VCAM1 transiently expressed in HEK293 cells; assay type: cell-based, human; conditions: 1 µM, 24 h
# calreticulin (CALR) = experiment: Immunoblot of calreticulin expression in U87-MG cells; assay type: cell-based, human; conditions: 1 μM, 24 h
# Outline: (§1)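 U87-MG cells in MEM with 10% FBS are exposed 24 h to test compound (30 nM or 1 μM) or 0.1% DMSO. Protein-matched lysates (BCA) are run on SDS-PAGE, transferred to PVDF and detected with HRP secondary. Signals are normalized to α-tubulin and expressed relative to control. Three independent experiments; one-way ANOVA then t-test.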
# [7] = system: WT and mutant (R66I) Sec61α HCT116 colon cancer cells; experiment: Viability of WT versus Sec61α R66I mutant HCT116 cells; assay type: cell-based, human; conditions: for Effect of Sec61α R66I mutation on cytotoxic response relative to WT HCT116 cells: 72 h and 6 days (3 + 3 day exposure)
# [8] = system: UPR markers (BiP, CHOP, sXBP1, GADD34, IRE1) mRNA; experiment: qPCR of ER stress; assay type: cell-based, human; conditions: 300 nM, 24 h
# Outline: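 GSC neurospheres (MGG6, 83, M76, GBM8) are treated 24 h with test compound 80 nM, thapsigargin 300 nM, both together, or 0.1% DMSO. BiP, CHOP, sXBP1, GADD34 and IRE1 mRNA are measured by qPCR normalized to GAPDH and expressed as fold-change versus vehicle.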
# SPs of Sec61 substrates = conditions: read-out: IC50, SPs of other (insensitive) Sec61 substrates; cited from earlier work
# Hsp90 = experiment: Immunoblot of Hsp90 in U87-MG cells; assay type: cell-based, human; conditions: 1 30 nM, 2 1 μM, 24 h
# Outline: as §1
# SF-295 GBM cells = experiment: Cell viability; assay type: cell-based, human; conditions: 72 h
# Outline: (§2)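 Cells are grown at 37 °C in 5% CO2. U87-MG and U251 are in MEM with 10% FBS, SF-268 in DMEM with 10% FBS, and SF-295 in RPMI 1640 with 10% FBS. HUVECs are pooled donors. Exposure is to the test compound (0.1 nM–1 μM) or 0.1% DMSO for 72 h. Viability is read by ATP luminescence as % of vehicle, n = 3 wells. […] comes from a logistic nonlinear fit over three independent comparisons.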
# Hsp70 = experiment: Immunoblot of Hsp70 in U87-MG cells; assay type: cell-based, human; conditions: 1 30 nM, 2 1 μM, 24 h
# Outline: as §1
# U87-MG GBM cells = experiment: Cell viability; assay type: cell-based, human; conditions: 72 h
# Outline: as §2
smiles,measurement,setting,value
"CC[C@H](C)[C@@H]1C(=O)N[C@@H](C)C(=O)N(C)[C@@H](CC(C)C)C(=O)N[C@@H](Cc2ccc(OC)cc2)C(=O)N(C)[C@H](C)C(=O)O[C@H](C)[C@H](N(C)C(=O)[C@H](CC(C)C)N(C)C(=O)[C@H](COC)N(C)C(=O)[C@@H](OC(=O)[C@H](C(C)C)N(C)C)C(C)C)C(=O)N(C)[C@@H](COC)C(=O)N1C [compound 4, [L-Hiv^2, D-allo-Ile^7]-CbA] (NMe2Val-[Hiv][NMeS](Me)[NMeL][NMeT][NMeS](Me)[dNMeaIle]A[NMeL]Y(Me)[dNMeA]; ester 4-C)",Functional inhibition of GLuc secretion,[1],loss of functional efficacy
"CC[C@H](C)[C@H]1C(=O)N[C@@H](C)C(=O)N(C)[C@@H](CC(C)C)C(=O)N[C@@H](Cc2ccc(OC)cc2)C(=O)N(C)[C@@H](C)C(=O)O[C@H](C)[C@H](N(C)C(=O)[C@H](CC(C)C)N(C)C(=O)[C@H](COC)N(C)C(=O)[C@@H](OC(=O)[C@H](C(C)C)N(C)C)C(C)C)C(=O)N(C)[C@@H](COC)C(=O)N1C [compound 3, [L-Hiv^2, L-MeAla^11]-CbA] (NMe2Val-[Hiv][NMeS](Me)[NMeL][NMeT][NMeS](Me)[NMeI]A[NMeL]Y(Me)[NMeA]; ester 4-C)",Cytotoxic efficacy range,cancer cell lines,micromolar range
same,Efficacy in suppressing TNFα-stimulated VCAM1 expression,VCAM1 [2],partially effective
same,IC50,VCAM1 [2],0.62 µM
same,Number of the 43 secreted proteins whose expression was decreased by <50%,[3],18
same,Inhibition of VEGF-A at 24 h,VEGF-A,statistically significant inhibition
same,EC50,[4],< 6 µM
same,Response of mutant Sec61(R66I) HEK293 cells relative to WT,[5],patterns of resistance
same,BiP expression,BiP,no statistically significant change
same,Level of VCAM1 transiently expressed in HEK293 cells,VCAM1 [6],statistically significant decreases
same,IC50,"[1]; read-out: IC50, inhibition of GLuc secretion, U87-MG cells expressing GLuc, conditioned medium",< 0.02 µM
same,CALR expression,calreticulin (CALR),less sensitive
same,Cell viability of HCT116 cells at 72 h,"[7]; 72 h, 0.3 nM–3 μM",no change in the cell viability
same,Response of R66I mutant HCT116 cells at the extended end point,[7]; 6 days (3 + 3 day exposure),pattern of resistance
"CC[C@H](C)[C@@H]1C(=O)N[C@@H](C)C(=O)N(C)[C@@H](CC(C)C)C(=O)N[C@@H](Cc2ccc(OC)cc2)C(=O)N(C)[C@@H](C)C(=O)O[C@H](C)[C@H](N(C)C(=O)[C@H](CC(C)C)N(C)C(=O)[C@H](COC)N(C)C(=O)[C@@H](OC(=O)[C@H](C(C)C)N(C)C)C(C)C)C(=O)N(C)[C@@H](COC)C(=O)N1C [compound 5, [L-Hiv^2, D-allo-Ile^7, L-MeAla^11]-CbA] (NMe2Val-[Hiv][NMeS](Me)[NMeL][NMeT][NMeS](Me)[dNMeaIle]A[NMeL]Y(Me)[NMeA]; ester 4-C)",Functional inhibition of GLuc secretion,[1],loss of functional efficacy
"C[C@@]12OC(=O)[C@]1([C@@H](O)[C@@H]1C=CCCC1)NC(=O)[C@@H]2CCCl [marizomib, reference compound]",Response of mutant Sec61(R66I) HEK293 cells relative to WT,[5],highly sensitive
same,Effect of Sec61α R66I mutation on cytotoxic response relative to WT HCT116 cells,[7],did not change the cytotoxic efficacy
"C/C=C(/C)C(=O)O[C@H]1C(C)=C2[C@H]([C@@H]1OC(=O)CCCCCCC)[C@@](C)(OC(C)=O)C[C@H](OC(=O)CCC)[C@@]1(O)[C@H]2OC(=O)[C@@]1(C)O [thapsigargin, reference compound]","BiP, CHOP, sXBP1, GADD34 and IRE1 mRNA expression in GSCs",[8],marked upregulation
"CC(C)C[C@@H]1NC(=O)[C@H](Cc2cn(Cc3ccc(Br)cc3)c3ccccc23)N(C)C(=O)[C@H](CC(F)(F)F)NC(=O)[C@H](CC(C)C)N(C)C(=O)[C@H](CC(F)(F)F)NC(=O)[C@@H](CCC#N)OC(=O)[C@H](C)N(C)C1=O [KZR-8445] (cyclo(L[NMeA][Butanoyl(2R-oxy,4-CN)][Abu(4,4,4-F3)][NMeL][Abu(4,4,4-F3)][NMeTrp(1-(4-Br-benzyl))]))",IC50,SPs of Sec61 substrates,> 25 µM
"CC[C@H](C)[C@H]1C(=O)N[C@@H](C)C(=O)N(C)[C@@H](CC(C)C)C(=O)N[C@@H](Cc2ccc(OC)cc2)C(=O)N(C)[C@H](C)C(=O)O[C@H](C)[C@H](N(C)C(=O)[C@H](CC(C)C)N(C)C(=O)[C@H](COC)N(C)C(=O)[C@@H](OC(=O)[C@H](C(C)C)N(C)C)C(C)C)C(=O)N(C)[C@@H](COC)C(=O)N1C [compound 2, [L-Hiv^2]-CbA] (NMe2Val-[Hiv][NMeS](Me)[NMeL][NMeT][NMeS](Me)[NMeI]A[NMeL]Y(Me)[dNMeA]; ester 4-C)",Hsp90 expression,Hsp90,upregulation
same,"Fold less sensitive than 1, SF-295 cells",SF-295 GBM cells,5 fold
same,Hsp70 expression,Hsp70,upregulation
same,Fold greater sensitivity of VCAM1 to 2 than to 3,VCAM1 [2],approximately 7 fold
same,Efficacy in suppressing TNFα-stimulated VCAM1 expression,VCAM1 [2],fully efficacious
same,IC50,VCAM1 [2],0.088 µM
same,"Fold less potent than 1, U87-MG cells",U87-MG GBM cells,approximately 13 fold
same,Number of the 43 secreted proteins whose expression was decreased by <50%,[3],24
same,Inhibition of VEGF-A at 24 h,VEGF-A,statistically significant inhibition
same,EC50,[4],< 3 µM
same,Response of mutant Sec61(R66I) HEK293 cells relative to WT,[5],patterns of resistance
same,"BiP expression, GSC line 83","BiP; 1 250 nM and 500 nM, 2 3 µM, 72 h",decrease
same,BiP expression,BiP,suppressed
same,Level of VCAM1 transiently expressed in HEK293 cells,VCAM1 [6],statistically significant decreases
same,Effect of Sec61α R66I mutation on cytotoxic response relative to WT HCT116 cells,[7],decrease in cytotoxic efficacy
